# ChEMBL document CHEMBL1126074, “(+-)-carbocyclic 5'-nor-2'-deoxyguanosine and related purine derivatives: synthesis and antiviral properties” (1992)
# What was measured:
# Format in all cases: functional
# HEL [1] = assay: Concentration required to reduce CMV(AD-169) plaque formation by 50% in human embryonic lung (HEL) cell cultures.
# Procedure, shortened: (§1)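 Human embryonic lung (HEL) cell cultures were infected with 20 or 100 plaque forming units of CMV, as specified per column. Endpoint: concentration reducing plaque formation by 50%.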
# HEL [2] = assay: Concentration required to reduce varicella zoster virus (VZV)YS-TK-PFU plaque formation by 50% in human embryonic lung (HEL) cell cultures.
# HEL [3] = assay: Concentration required to reduce human embryonic lung (HEL) cell growth by 50%.; settings: read-out: MCC
# [4] = Concentration required to reduce HSV-1(KOS) induced cytopathogenicity by 50% in ESM(embryonic skin muscle) cell cultures.; settings: Homo sapiens
# Procedure, shortened: (§2)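 Embryonic skin muscle (ESM) cell cultures were infected at a virus input of 100 CCID50, where 1 CCID50 is the infective dose for 50% of cultures. Endpoint: concentration reducing virus-induced cytopathogenicity by 50%.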
# [5] = Concentration required to reduce vesicular stomatitis virus(VSV) induced cytopathogenicity by 50% in ESM(embryonic skin muscle) cell cultures.; settings: Homo sapiens; procedure, shortened: as §2
# HEL [6] = assay: Concentration required to reduce CMV (Davis) plaque formation by 50% at 100 plaque forming units(PFU) in human embryonic lung (HEL) cell cultures.; procedure, shortened: as §1
# HEL [7] = assay: Concentration required to reduce CMV(Davis) plaque formation by 50% at 20 plaque forming units(PFU) in human embryonic lung (HEL) cell cultures.; procedure, shortened: as §1
# [8] = Concentration required to cause a microscopically detectable alteration of normal ESM cell morphology.; settings: Homo sapiens
# [9] = Concentration required to reduce HSV-1 thymidine kinase deficient (TK-)(B2006) induced cytopathogenicity by 50% in ESM(embryonic skin muscle) cell cultures.; settings: Homo sapiens; procedure, shortened: as §2
# HEL [10] = assay: Concentration required to reduce varicella zoster virus(VZV)OKA plaque formation by 50% at 20 plaque forming units(PFU) in human embryonic lung (HEL) cell cultures.
# [11] = Concentration required to reduce vaccinia virus(VV) induced cytopathogenicity by 50% in ESM(embryonic skin muscle) cell cultures.; settings: Homo sapiens; procedure, shortened: as §2
# HEL [12] = assay: Concentration required to reduce VZV-07/1-TK- plaque formation by 50% in human embryonic lung (HEL) cell cultures.
# [13] = Concentration required to reduce HSV-1 thymidine kinase deficient (TK-)(VMW 1837) induced cytopathogenicity in by 50% ESM(embryonic skin muscle) cell cultures.; settings: Homo sapiens; procedure, shortened: as §2
# HEL [14] = assay: Concentration required to reduce VZV-YS/R-TK- plaque formation by 50% in human embryonic lung (HEL) cell cultures.
# [15] = Concentration required to reduce HSV-2(G) induced cytopathogenicity by 50% in ESM(embryonic skin muscle) cell cultures.; settings: Homo sapiens; procedure, shortened: as §2
Structure (SMILES),MIC (HEL [1]),MIC (HEL [2]),CC50 (50% cell growth inhibitory concentration) (HEL [3]),MIC [4],MIC [5],MIC (HEL [6]),MIC (HEL [7]),MCC [8],MIC [9],MIC (HEL [10]),MIC [11],MIC (HEL [12]),MIC [13],MIC (HEL [14]),MIC [15]
Nc1ncnc2c1ncn2[C@H]1C[C@@H](O)[C@@H](O)C1,200 µg/mL,25 µg/mL,110 µg/mL,> 200 µg/mL,> 200 µg/mL,200 µg/mL,200 µg/mL,> 400 µg/mL,70 µg/mL,24 µg/mL,> 100 µg/mL,24 µg/mL,100 µg/mL,47 µg/mL,> 200 µg/mL
Nc1nc(O)c2ncn([C@H]3C[C@@H](O)[C@@H](O)C3)c2n1,250 µg/mL,91 µg/mL,196 µg/mL,300 µg/mL,> 400 µg/mL,250 µg/mL,270 µg/mL,> 400 µg/mL,300 µg/mL,90 µg/mL,300 µg/mL,164 µg/mL,150 µg/mL,192 µg/mL,300 µg/mL
Nc1nc(N)c2ncn([C@H]3C[C@@H](O)[C@@H](O)C3)c2n1,70 µg/mL,200 µg/mL,139 µg/mL,> 200 µg/mL,> 200 µg/mL,70 µg/mL,70 µg/mL,> 400 µg/mL,100 µg/mL,70 µg/mL,> 150 µg/mL,70 µg/mL,150 µg/mL,89 µg/mL,200 µg/mL
O=c1[nH]c(=O)n([C@H]2C[C@H](O)[C@@H](CO)O2)cc1/C=C/Br [BRIVUDINE],–,0.0007 µg/mL,–,0.07 µg/mL,> 400 µg/mL,–,–,> 400 µg/mL,100 µg/mL,0.001 µg/mL,1 µg/mL,> 10 µg/mL,10 µg/mL,> 10 µg/mL,10 µg/mL
Nc1nc2c(ncn2COC(CO)CO)c(=O)[nH]1 [GANCICLOVIR],–,–,–,–,–,0.3 µg/mL,0.8 µg/mL,–,–,3 µg/mL,–,–,–,–,–
NC(=O)c1ncn([C@@H]2O[C@H](CO)[C@@H](O)[C@H]2O)n1 [RIBAVIRIN],–,–,–,> 400 µg/mL,150 µg/mL,–,–,> 400 µg/mL,300 µg/mL,–,70 µg/mL,–,40 µg/mL,–,> 400 µg/mL
